# Assay outcomes as filed in PubChem.
# M1 antagonist: blocks the rat M1 muscarinic receptor response to acetylcholine | B-score at 10 µM | 64,000 tested, 3.4% active | CHO-M1 cells, Fluo-4 calcium, ACh EC80 antagonist mode; hits give low values | P08482;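 active = calcium fluorescence response, raw or row-and-column corrected B-score, differing from the plate sample mean either way at a set confidence level, mostly lower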
# JNK3 inh: inhibitors of human JNK3 kinase; purified JNK3 kinase activity, HTS; 60,000 tested, 0.61% active; inhibition, % at 8 µM; P53779; in the data active = inhibition above about 17%;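 note: 0% = DMSO and 100% = reference inhibitor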
# S1P1 ag-PAM: activates or potentiates agonism at human S1P1 receptor; P21453; S1P1 CRE-bla cells, forskolin, beta-lactamase FRET, potentiator mode; S1P1 agonist co-added at EC20, 2 nM; 100% = saturating reference agonist, 0% = basal; activation, % at 9.5 µM; 56,000 tested, 0.57% active;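 active = activation above a cutoff set at the mean activation of all tested compounds plus 3 SD, cut at about 54% in these data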;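 note: forskolin at 4 µM as EC80 and the EC20 agonist is SEW2871; 100% = SEW2871 at its EC100 plus forskolin at EC80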
# S1P3 ag: activates the human S1P3 receptor; Q99500; 60,000 tested, 0.1% active; activation, % at 4.5 µM; AID 373; S1P3 NFAT-BLA reporter cells, agonism, FRET ratio; relative to 1 µM S1P, basal subtracted;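 active = activation above the screen-wide mean plus 3 SD, cut at about 4.5% in these data, passing the limit was not always enough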
#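 Assay system: stable CHO line with human S1P3, Gα16, NFAT-BLA reporter; Detection: FRET β-lactamase substrate fluorescence, excitation 405 nm, 460/535 nm emission ratio, background-subtracted; Read-out: percent activation versus median 1 µM S1P response, basal-subtracted, per plate; Incubation: cells plated overnight, compound 4 h 37 °C, substrate 2 h RT.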
# M1 ag: activates the M1 muscarinic receptor. CHO-M1 cells, Fluo-4 calcium fluorescence, agonist mode; hits give high values. B-score at 10 µM. 64,000 tested, 3% active. AID 626;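 active = fluorescence rise, raw or as B-score row- and column-corrected plate score, outside the 99.7% band of its plate's samples, either direction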
# Jurkat viability: reduces viability or proliferation of Jurkat cells. AID 463. inhibition, % at 4 µM. Jurkat E6.1 viability, ATP luminescence, 48 h. 56,000 tested, 1.2% active;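 active = inhibition above the mean inhibition of all tested compounds plus 3 SD, cut at about 28% in these data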
# M1 ag confirm: rat M1 muscarinic agonism, confirmation; shares compounds with M1 ag; CHO-M1 cells, Fluo-4 calcium fluorescence, agonist mode; actives lie on both sides; fluorescence change (max-min) at 10 µM; 1,700 tested, 19% active; AID 1488;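 active = fluorescence change differs from the solvent-only DMSO control mean at a set confidence level in both duplicate runs; inconclusive = differs from solvent-only control mean in just one of two runs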;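 note: an EC20 dose of acetylcholine follows compound addition during the same imaging run; raw fluorescence intensity difference in instrument units with no normalization to controls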
# M4 ag counter: rat M4 muscarinic agonism, M1 counter-screen; shares compounds with M1 ag; CHO M4/Gqi5 cells, Fluo-4 calcium fluorescence, agonist mode; actives lie on both sides; fluorescence change (max-min) at 10 µM; 1,700 tested, 9% active;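 active = fluorescence change differing from the plate's solvent-only control wells at 99.7% confidence in both duplicates, whether higher or lower; inconclusive = differs from solvent controls in only one of two duplicates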
# Target sequence (P08485 whole entry, looked up): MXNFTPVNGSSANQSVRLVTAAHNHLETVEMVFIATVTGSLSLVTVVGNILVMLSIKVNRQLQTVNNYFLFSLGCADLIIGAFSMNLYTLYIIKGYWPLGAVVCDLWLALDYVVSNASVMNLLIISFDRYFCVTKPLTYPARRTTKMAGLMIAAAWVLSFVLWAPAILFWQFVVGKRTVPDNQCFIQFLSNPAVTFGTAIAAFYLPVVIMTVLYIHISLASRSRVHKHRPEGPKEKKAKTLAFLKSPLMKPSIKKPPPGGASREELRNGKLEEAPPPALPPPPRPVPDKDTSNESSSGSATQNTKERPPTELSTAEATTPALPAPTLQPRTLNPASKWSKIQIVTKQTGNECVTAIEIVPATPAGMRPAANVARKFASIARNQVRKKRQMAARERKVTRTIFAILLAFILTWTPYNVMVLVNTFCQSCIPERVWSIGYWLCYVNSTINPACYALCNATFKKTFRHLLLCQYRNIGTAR
# * = called active by the depositor; ? = inconclusive; . = not tested or not shown. A selection: hits, their analogues and other compounds. The true share with any hit is near 7.4%.
SMILES,M1 antagonist,JNK3 inh,S1P1 ag-PAM,S1P3 ag,M1 ag,Jurkat viability,M1 ag confirm,M4 ag counter
COc1cccc(NC(=O)CSc2ncnc3c2oc2ccccc23)c1,-0.227,0.2,-4.8,-1.7,0.583,-3.4,.,.
COc1ccc(CNC(=O)CSc2ncnc3nc[nH]c23)cc1,-0.831,-3.3,12.6,-0.7,31.2*,11.4,?,-63.1
Clc1ccc(Cn2ncc3c(N4CCOCC4)ncnc32)cc1,-0.00635,-5.1,-0.9,-0.4,4.57*,1.6,?,9.34
CCOC(=O)CCc1nc2ccccc2[nH]c1=O,0.0627,0.7,12.4,-0.6,0,-6.4,.,.
CCOC(=O)N1CCN(C(=O)c2oc3ccc(S(=O)(=O)N4CCCCC4)cc3c2C)CC1,0.313,-2.4,12.1,-0.9,-1.28,-0.8,.,.
CCc1cc2c(-c3ccccc3)cc(=O)oc2c(CN2CCOCC2)c1O,-0.936,3.1,-49.9,-1.2,15.3*,7.3,42.4,17.2
O=S(=O)(Nc1cnc2ccccc2c1)N1CCCCCC1,-1.62,-6.0,9.5,-1.3,-2.53*,17.3,-12.7,-16.6
CCCCOc1ccc(S(=O)(=O)Nc2cccnc2)cc1,-1.48,-3.3,84.6*,-1.2,4.89*,14.8,-1.35,?
COC(=O)c1c(NC(=O)CN2CCN(c3ccccc3)CC2)c2c(C)cccc2n1C,0.358,-9.2,0.1,-0.6,4.53*,-0.3,-25.1*,?
O=C1CC(c2ccncc2)c2cc3c(cc2N1)OCO3 (stereo not drawn),0.0734,-2.3,.,-0.5,2.45*,-1.4,-8.09,?
CCCCOC(=O)CCc1nc2ccccc2[nH]1,0.338,3.1,-1.3,-1.5,3.55*,.,-13.6,-43.7
CCOc1ccc(NS(=O)(=O)c2ccc3[nH]cc(C(=O)NCC4CCCO4)c(=O)c3c2)cc1 (stereo not drawn),-0.744,-3.1,6.6,-1.1,0.841,1.4,.,.
CC12CC(c3ccccc3O1)C(C(=O)NCc1ccccc1)C(=O)N2 (stereo not drawn),-0.0275,4.7,-8.1,-0.1,0.49,2.4,.,.
CCCCC(=O)NC1=NC(=O)C(C)(C)S1,0.131,-4.2,-20.6,-0.4,-0.812,-5.3,.,.
CC12C(=O)N(CCC(=O)O)C(=O)C1C1C=CC2C1 (stereo not drawn),0.0254,5.0,-5.4,-0.1,0.00019,-2.4,.,.
c1ccc(-c2oc3ncnc(NCCN4CCOCC4)c3c2-c2ccccc2)cc1,0.0518,0.5,-9.1,-1.0,0.785,6.4,.,.
Cc1csc2c(C#N)c(=O)c3c(n12)CCC3,0.354,9.8,4.1,-0.5,-0.192,-1.3,.,.
Cc1nnc2sc(-c3ccncc3)nn12,-1.36,6.5,5.6,-1.2,0.227,-7.0,.,.
CCOc1ccccc1Oc1c(C)oc2c(CN3CCN(CCO)CC3)c(O)ccc2c1=O,0.094,-4.7,-30.5,-1.3,0.137,2.2,.,.
CCOC(=O)c1c(NC(=O)CSc2nc3cccnc3n2C)sc(C(C)=O)c1C,-0.209,6.7,-29.8,-0.3,0.532,13.7,.,.
CCOC(=O)N1CCC(NCCNC(=O)c2cccs2)CC1,-2.6*,.,.,.,27.6*,.,256*,?
CC1CCCN(C(=O)CSCC(=O)Nc2nc(-c3cccs3)cs2)C1 (stereo not drawn),0.161,-2.8,27.5,0.3,6.82*,-3.0,-1.2,-34.8
c1cnn(-c2nc(N3CCOCC3)nc(N3CCOCC3)n2)c1,-0.0114,-4.7,-0.4,-1.9,0.632,10.6,.,.
COc1ccccc1Oc1ccc(S(=O)(=O)NCc2ccccn2)cc1,-0.212,.,.,.,12*,.,?,?
Nc1c(C(=O)NCC2CCCO2)c2nc3ccccc3nc2n1-c1ccccc1 (stereo not drawn),-2.72,0.9,-37.9,0.5,11.4*,-1.8,?,-69.8
SMILES,M1 antagonist,JNK3 inh,S1P1 ag-PAM,S1P3 ag,M1 ag,Jurkat viability,M1 ag confirm,M4 ag counter
CCN1C(=O)c2cccc3c(S(=O)(=O)Nc4ccccn4)ccc1c23,0.796,-8.3,-29.5,0.5,-0.916,11.8,.,.
COc1ccc2c(c1)N(C(=O)CSc1n[nH]c(C)n1)C(C)(C)C=C2C,0.684,-5.5,1.2,-0.9,0.614,-7.0,.,.
Cc1cc(NC(=O)CCC(=O)N(c2ccc(F)cc2)C(C(=O)NC2CCCC2)c2ccncc2)no1 (stereo not drawn),-0.105,-8.2,-20.1,-1.3,0.589,-1.9,.,.
CCN1C(=O)c2cccc3c(S(=O)(=O)Nc4ccc(OC)cc4OC)ccc1c23,-1.31,4.0,1.0,-1.4,5.33*,4.8,-17,-17.8
COc1ccccc1N1CCN(C(=O)CCNS(=O)(=O)c2ccc(Br)s2)CC1,0.661,-0.7,9.4,0.3,2.56*,-6.3,?,-76.7
Cc1ccc(Cn2nnc(C(=O)Nc3cccc(C)c3C)c2N)cc1,0.0142,-0.4,3.5,-0.9,7.51*,9.8,4.21,-61.8
COc1ccc(CNC(=O)c2nnn(Cc3ccc(OC)cc3)c2N)cc1,0.106,-6.7,-2.6,-0.5,0.124,2.4,.,.
COc1cccc(C(=O)NCC(=O)n2nc(C)cc2C)c1,-0.0331,1.3,-5.8,-3.1,-0.298,.,.,.
CCCN(CCC)S(=O)(=O)c1ccc(C(=O)N2CCC(=O)c3ccccc32)cc1,-2.76*,4.0,.,-0.5,3.26*,10.9,-18.4,-64.5
Cc1cccc(N2CCN(C(=O)C3CCN(c4nnc(-n5cccc5)s4)CC3)CC2C)c1 (stereo not drawn),-1.63,0.8,31.6,0.1,16*,9.4,?,-48.2
CCc1ccc(Cn2nnc(C(=O)NCc3ccccc3OC)c2N)cc1,0.141,0.5,-20.1,0.4,2.18*,-1.1,-28.9,-23.3
CCCc1nc(SCC(=O)N2CCCc3ccccc32)c2c(=O)n(C)c(=O)n(C)c2n1,-1.43*,7.1,-4.2,-1.6,2.85*,-3.0,?,-36.8
CCOC(=O)Cc1csc(NC(=O)c2ccc3c(c2)OCO3)n1,-1.18,3.1,-5.9,-0.9,-2.35*,2.3,-20.9,?
CCOC(=O)Cc1csc(NC(=O)c2ccoc2C)n1,-1.68,-9.0,3.3,-1.1,-0.861,11.2,.,.
COc1ccc(OC)c(C2C=C(c3ccc(C)c(C)c3)Nc3nnnn32)c1 (stereo not drawn),0.88,2.8,-17.8,-0.8,-0.633,-0.7,.,.
COc1cccc(NC(=O)c2cccs2)c1,-0.133,0.7,.,-0.1,2.4*,-2.4,?,?
O=C1C2C3CCCC3=C3CCCC3C2C(=O)N1c1ccc(Cl)cc1 (stereo not drawn),-0.902,-2.9,-11.6,-1.0,4.17*,2.2,?,-37.6
